The source of these data is ChEMBL document CHEMBL3526056, “Characterization of in vitro glucuronidation clearance of a range of drugs in human kidney microsomes: comparison with liver and intestinal glucuronidation and impact of albumin” (Drug Metab Dispos, 2012).

Data set [1] can be described thus: Fraction unbound in human kidney microsomes at 5 uM after 30 to 60 mins by LC-MS/MS analysis.
Data set [2] can be described thus: Fraction unbound in human kidney microsomes at 5 uM after 30 to 60 mins by LC-MS/MS analysis in presence of 2% bovine serum albumin.
Data set [3] is described as follows: Ratio of unbound intrinsic glucuronidation clearance in human kidney microsomes in presence of 2% bovine serum albumin to unbound intrinsic glucuronidation clearance in human kidney microsomes in absence of bovine serum albumin. Format: ADME, microsome. Summed up: (§1)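 Ratios of mean scaled unbound CLint,UGT (per g tissue) between tissues, or between with and without BSA. Microsomal depletion assays at 1 μM, or 5 μM for propofol, in pH 7.1 phosphate at 37°C, read by LC-MS/MS. Kidney and liver n = 3, intestine n = 1, each in duplicate.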

The nature of data set [4]: Ratio of unbound intrinsic glucuronidation clearance in human intestinal microsomes in presence of 2% bovine serum albumin to unbound intrinsic glucuronidation clearance in human intestinal microsomes in absence of bovine serum albumin. Format: ADME, Intestine, Microsome. In outline: as §1
In data set [5] the test system is Liver microsome. The data set can be described thus: Fraction metabolized glucuronidation in human liver microsomes in presence of UDP-glucuronosyltransferase. The format is ADME. On the technique in general: Liver microsomes are vesicles of endoplasmic reticulum, rich in cytochrome P450 enzymes.
Data set [6] is described as follows: Fraction unbound in human plasma.
Data set [7] is described as follows: Glucuronidation clearance in human liver microsomes. The format is ADME.
Data set [8] can be described thus: Glucuronidation clearance in human liver microsomes in presence of bovine serum albumin. Format: ADME.
In data set [9] the test system is Liver microsome. The data set can be described thus: Fraction metabolized glucuronidation in human liver microsomes in presence of UDP-glucuronosyltransferase and bovine serum albumin. The format is ADME.
The nature of data set [10]: Ratio of drug level blood to plasma in human. Format: ADME. The following applies: blood and plasma.
The nature of data set [11]: Clearance in iv dosed human. Format: ADME, organism-based. The following applies: in vivo.
Data set [12] relates to Liver microsome. The data set can be described thus: Ratio of unbound intrinsic glucuronidation clearance in human liver microsomes in presence of 2% bovine serum albumin to unbound intrinsic glucuronidation clearance in human liver microsomes in absence of bovine serum albumin. Format: ADME. Summed up: as §1
Data set [13] in a line: Fraction unbound in human intestinal microsomes at 5 uM after 30 to 60 mins by LC-MS/MS analysis.
The nature of data set [14]: Fraction unbound in human liver microsomes at 5 uM after 30 to 60 mins by LC-MS/MS analysis.
In data set [15] the target is T1, UDP-glucuronosyltransferase 1A9 (Homo sapiens, UniProt O60656).
T1 sequence (O60656 whole entry): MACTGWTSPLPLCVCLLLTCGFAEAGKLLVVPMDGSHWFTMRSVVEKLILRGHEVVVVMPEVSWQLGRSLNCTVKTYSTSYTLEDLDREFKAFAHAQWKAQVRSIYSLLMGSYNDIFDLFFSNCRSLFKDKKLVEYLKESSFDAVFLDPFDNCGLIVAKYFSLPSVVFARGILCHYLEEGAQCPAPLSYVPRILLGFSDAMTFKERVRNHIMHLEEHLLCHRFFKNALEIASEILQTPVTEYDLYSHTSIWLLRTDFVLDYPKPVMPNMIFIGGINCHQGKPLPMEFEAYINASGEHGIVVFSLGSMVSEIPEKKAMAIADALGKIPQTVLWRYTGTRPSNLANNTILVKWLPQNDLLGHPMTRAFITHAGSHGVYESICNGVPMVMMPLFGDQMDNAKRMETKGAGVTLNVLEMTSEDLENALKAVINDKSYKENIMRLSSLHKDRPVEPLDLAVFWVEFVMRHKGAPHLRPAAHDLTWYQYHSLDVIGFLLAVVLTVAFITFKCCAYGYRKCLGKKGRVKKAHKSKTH
Nature of the data set: Ratio of UGT1A9-mediated unbound intrinsic glucuronidation clearance in human intestinal microsomes to UGT1A9-mediated unbound intrinsic glucuronidation clearance in human liver microsomes at 1 uM. Format: ADME.

The target of data set [16] is T1, UDP-glucuronosyltransferase 1A9. Nature of the data set: Drug metabolism in human kidney microsomes assessed as UGT1A9-mediated unbound intrinsic glucuronidation clearance at 1 uM after 30 to 60 mins by LC-MS/MS analysis. The format is ADME.
Data set [17] has the same target. The data set can be described thus: Ratio of UGT1A9-mediated unbound intrinsic glucuronidation clearance in human kidney microsomes to UGT1A9-mediated unbound intrinsic glucuronidation clearance in human intestinal microsomes at 1 uM. Format: ADME.
Data set [18] has the same target. Nature of the data set: Ratio of UGT1A9-mediated unbound intrinsic glucuronidation clearance in human intestinal microsomes to UGT1A9-mediated unbound intrinsic glucuronidation clearance in human liver microsomes at 1 uM in presence of 1% bovine serum albumin. Format: ADME.
Data set [19] in a line: Unbound intrinsic glucuronidation clearance in human intestinal microsomes at 1 uM after 30 to 60 mins by LC-MS/MS analysis in presence of UDP-glucuronosyltransferase and 1% bovine serum albumin. Format: ADME, Intestine, Microsome.
A short description of data set [20]: Fraction unbound in human liver microsomes at 1 uM after 30 to 60 mins by LC-MS/MS analysis in presence of 1% bovine serum albumin. The format is ADME. The following applies: liver microsomes.
The test system of data set [21] is Liver microsome. Nature of the data set: Unbound intrinsic glucuronidation clearance in human liver microsomes at 1 uM after 30 to 60 mins by LC-MS/MS analysis in presence of UDP-glucuronosyltransferase and 1% bovine serum albumin. Format: ADME.
The nature of data set [22]: Fraction unbound in human liver microsomes at 1 uM after 30 to 60 mins by LC-MS/MS analysis. The format is ADME.
Data set [23] in a line: Ratio of unbound intrinsic glucuronidation clearance in human kidney microsomes in presence of 1% bovine serum albumin to unbound intrinsic glucuronidation clearance in human kidney microsomes in absence of bovine serum albumin. The format is ADME, microsome. In outline: (§2)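 Unbound intrinsic glucuronidation clearance measured by parent-drug depletion in intestinal or kidney microsomes, once with 1% BSA and once without, under otherwise matched conditions (1 μM drug, pH 7.1 phosphate, 5 mM cofactor, 37°C). Each value was corrected for fu,inc. The ratio is the mean clearance with BSA over the mean without.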

Data set [24] deals with T1, UDP-glucuronosyltransferase 1A9. Nature of the data set: Ratio of UGT1A9-mediated unbound intrinsic glucuronidation clearance in human kidney microsomes to UGT1A9-mediated unbound intrinsic glucuronidation clearance in human intestinal microsomes at 1 uM in presence of 1% bovine serum albumin. The format is ADME.
For data set [25], the system named is Liver microsome. Nature of the data set: Unbound intrinsic glucuronidation clearance in human liver microsomes at 1 uM after 30 to 60 mins by LC-MS/MS analysis in presence of UDP-glucuronosyltransferase. The format is ADME. Summed up: (§3)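 Alamethicin-activated pooled microsomes (HLM 150 donors; HKM 8; HIM 18). Drug at 1 μM final, preincubated 5 min at 37°C in 0.1 M phosphate pH 7.1 with 3.45 mM MgCl2, 1.15 mM EDTA, 115 μM saccharic acid lactone. Started with […] cofactor (5 mM final), 30–60 min. Cofactor-free controls. Parent depletion by LC-MS/MS, single-exponential k. Corrected by HLM-dialysis fu,inc. Duplicates; n=3 (HIM n=1).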

Data set [26] has as its target T1, UDP-glucuronosyltransferase 1A9. Nature of the data set: Drug metabolism in human liver microsomes assessed as UGT1A9-mediated unbound intrinsic glucuronidation clearance at 1 uM after 30 to 60 mins by LC-MS/MS analysis. The format is ADME.
Data set [27] can be described thus: Drug metabolism in human intestinal microsomes assessed as UGT1A8/2B7-mediated unbound intrinsic glucuronidation clearance at 1 uM after 30 to 60 mins by LC-MS/MS analysis in presence of 2% bovine serum albumin. The format is ADME, Intestine.
In data set [28] the target is T1, UDP-glucuronosyltransferase 1A9. Nature of the data set: Drug metabolism in human kidney microsomes assessed as UGT1A9-mediated unbound intrinsic glucuronidation clearance at 1 uM after 30 to 60 mins by LC-MS/MS analysis in presence of 1% bovine serum albumin. The format is ADME.
Data set [29] can be described thus: Renal clearance in human. The format is ADME, organism-based, Kidney. The following applies: in vivo.
A short description of data set [30]: Unbound intrinsic glucuronidation clearance in human kidney microsomes at 1 uM after 30 to 60 mins by LC-MS/MS analysis in presence of UDP-glucuronosyltransferase and 1% bovine serum albumin. The format is ADME, microsome.
Data set [31] in a line: Fraction unbound in human intestinal microsomes at 1 uM after 30 to 60 mins by LC-MS/MS analysis. The format is ADME, Intestine, Microsome.
A short description of data set [32]: Ratio of unbound intrinsic glucuronidation clearance in human intestinal microsomes in presence of 1% bovine serum albumin to unbound intrinsic glucuronidation clearance in human intestinal microsomes in absence of bovine serum albumin. Format: ADME, Intestine, Microsome. In outline:
as §2

Data set [33] is described as follows: Unbound intrinsic glucuronidation clearance in human kidney microsomes at 1 uM after 30 to 60 mins by LC-MS/MS analysis in presence of UDP-glucuronosyltransferase. The format is ADME, microsome. In outline: as §3
Data set [34] deals with T1, UDP-glucuronosyltransferase 1A9. Nature of the data set: Ratio of UGT1A9-mediated unbound intrinsic glucuronidation clearance in human kidney microsomes to UGT1A9-mediated unbound intrinsic glucuronidation clearance in human liver microsomes at 1 uM in presence of 1% bovine serum albumin. Format: ADME. Summed up:
(§4)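 Unbound intrinsic clearance measured by substrate depletion in kidney and liver microsomes (1 μM drug, 0.1 M phosphate pH 7.1, 5 mM cofactor, 37°C, LC-MS/MS), without or with 1% BSA. Values scaled per g tissue; ratio taken as mean scaled kidney over mean scaled liver value.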

Data set [35] is described as follows: Fraction unbound in human kidney microsomes at 1 uM after 30 to 60 mins by LC-MS/MS analysis. Format: ADME.
Data set [36] concerns the target T1, UDP-glucuronosyltransferase 1A9. The data set can be described thus: Drug metabolism in human liver microsomes assessed as UGT1A9-mediated unbound intrinsic glucuronidation clearance at 1 uM after 30 to 60 mins by LC-MS/MS analysis in presence of 1% bovine serum albumin. Format: ADME.
A short description of data set [37]: Unbound intrinsic glucuronidation clearance in human intestinal microsomes at 1 uM after 30 to 60 mins by LC-MS/MS analysis in presence of UDP-glucuronosyltransferase. The format is ADME, Intestine, Microsome. In outline:
as §3

In data set [38] the target is T1, UDP-glucuronosyltransferase 1A9. Nature of the data set: Ratio of UGT1A9-mediated unbound intrinsic glucuronidation clearance in human kidney microsomes to UGT1A9-mediated unbound intrinsic glucuronidation clearance in human liver microsomes at 1 uM. Format: ADME. Summed up: as §4
Data set [39] shares this target. The data set can be described thus: Drug metabolism in human intestinal microsomes assessed as UGT1A9-mediated unbound intrinsic glucuronidation clearance at 1 uM after 30 to 60 mins by LC-MS/MS analysis. The format is ADME, Intestine.

Broadly, the fraction unbound is free concentration divided by total concentration. One may read the clearance as the rate of elimination divided by the concentration. A high value points to a high capacity for elimination. Regarding `CC(C)c1cccc(C(C)C)c1O` [PROPOFOL], the fraction unbound at 5 µM in [1] came to 0.69; in data set [2] it was 0.25; in data set [13] it was 0.69; in data set [14] it was 0.69. The Ratio in [3], in data set [4] and in [12] was 1.6 in each case. In addition, the Drug metabolism is 0.14 in [5] and 0.53 in data set [9]. Further, the fraction unbound in data set [6] came to 0.015. Further, the CLhep predicted in data set [7] was 0.233 L/h/kg; in data set [8], 0.882 L/h/kg. The blood plasma ratio in data set [10] amounted to 0.88. The clearance in data set [11] amounted to 1.66 L/h/kg.
`COc1c(C)c2c(c(O)c1C/C=C(\C)CCC(=O)O)C(=O)OC2` [MYCOPHENOLIC ACID]: the Ratio amounted to 0.078 in data set [15]; 15.4 in data set [17]; 0.128 in data set [18]; 4.9 in data set [23]; 14.8 in [24]; 4.7 in data set [32]. The Ratio is listed as 1.89 in data set [34] and 1.2 in [38]. Moreover, the CL free in data set [16] came out at 3.75 mL/min/g; in data set [19] it was 57.8 µL/min/mg; in [21] it was 233 µL/min/mg; in data set [25], 78.2 µL/min/mg; in [26] it was 3.13 mL/min/g; in data set [27], 0.292 mL/min/g. In addition, the CL free in data set [28] is 17.6 mL/min/g; in [30], 1370 µL/min/mg; in [33], 293 µL/min/mg; in data set [36] it was 9.32 mL/min/g; in data set [37] it was 11.8 µL/min/mg; in [39] it was 0.244 mL/min/g. Besides, the Drug metabolism in [5] and in data set [9] was 0.95 in each case. For the same compound, the fraction unbound in data set [6] amounted to 0.01. Also, the fraction unbound at 1 µM in data set [20] was 0.18; in [22] it was 0.83; in data set [31], 0.71; in data set [35], 0.91. Besides, the CLhep predicted in data set [7] and in [8] was 0.238 L/h/kg throughout. Further, the blood plasma ratio in data set [10] worked out at 0.6. Besides, in data set [29], the CL renal is 0.0006 L/h/kg. The compound further returned a clearance in data set [11] of 0.149 L/h/kg.
